Laboratory results taken from ChEMBL document CHEMBL3817773, “Antibacterial activities of fluorescent nano assembled triphenylamine phosphonium ionic liquids” (Bioorg Med Chem Lett, 2016).
Activity calls are given as the source filed them. No cut-off for these calls is given here.

Legend:
Staphylococcus aureus [1] = test: Growth inhibition of Staphylococcus aureus CIP 76.25 at 2 mg/L by time kill assay relative to control; format: functional, organism-based
In short: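 S. aureus CIP 7625 proliferation was followed by absorbance at 600 nm, with or without 2 mg/L, against an untreated control curve.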

Staphylococcus aureus [2] = test: Inhibition of metabolic activity in Staphylococcus aureus CIP 76.25 assessed as inhibition of resazurin reduction to resorufin at 2 mg/L treated for 15 mins measured over 2 to 6 hrs by CellTiter-Blue assay; format: functional, organism-based
In short: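 S. aureus CIP 7625 was treated 15 min with 2 mg/L, then metabolic activity was monitored as the rate of resazurin reduction to resorufin, compared with the untreated control.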

Klebsiella pneumoniae = test: Antimicrobial activity against Klebsiella pneumoniae CIP 82.91 after 18 to 20 hrs by broth dilution method; format: functional
In short: (§1)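 MICs measured against a panel of ESKAPE-representative strains, including S. aureus SA1199, at concentrations up to 64 mg/L.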

Staphylococcus aureus [3] = test: Antimicrobial activity against Staphylococcus aureus CIP 76.25 after 18 to 20 hrs by broth dilution method; format: functional; in short: as §1
Enterococcus faecium = test: Antimicrobial activity against Enterococcus faecium DSMZ 20477 after 18 to 20 hrs by broth dilution method; format: functional; in short: as §1
Acinetobacter baumannii = test: Antimicrobial activity against Acinetobacter baumannii ATCC 19606 after 18 to 20 hrs by broth dilution method; format: functional; in short: as §1
Pseudomonas aeruginosa = test: Antimicrobial activity against Pseudomonas aeruginosa CIP 100720 after 18 to 20 hrs by broth dilution method; format: functional; in short: as §1
Klebsiella aerogenes = test: Antimicrobial activity against Enterobacter aerogenes ATCC 13048 after 18 to 20 hrs by broth dilution method; format: functional; in short: as §1
Escherichia coli = test: Antimicrobial activity against Escherichia coli CIP 54.8 after 18 to 20 hrs by broth dilution method; format: functional; in short: as §1
Staphylococcus aureus [4] = test: Antimicrobial activity against Staphylococcus aureus SA1199 after 18 to 20 hrs by broth dilution method; format: functional; in short: as §1
Staphylococcus aureus [5] = test: Antimicrobial activity against multi-drug resistant Staphylococcus aureus SA1199B overexpressing NorA after 18 to 20 hrs by broth dilution method; format: functional
In short: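 MIC read against the NorA-overproducing S. aureus SA1199B, tested alongside its isogenic parent strain SA1199. Compounds were tested at concentrations up to 64 mg/L.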

Staphylococcus aureus [6] = test: Bactericidal activity against Staphylococcus aureus CIP 76.25 assessed as log reduction in bacterial count at 2 mg/L after 30 mins by time kill assay relative to control; format: functional
In short: (§2)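 Time-kill assay on S. aureus CIP 7625 exposed to 2 mg/L, with untreated control in parallel. Viability was followed by CFU counts over time, and log10 CFU/mL reduction was read at 30 min and 2 h of incubation.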

Staphylococcus aureus [7] = test: Bactericidal activity against Staphylococcus aureus CIP 76.25 assessed as log reduction in bacterial count at 2 mg/L after 2 hrs by time kill assay relative to control; format: functional; in short: as §2
Staphylococcus aureus [8] = test: Drug uptake in Staphylococcus aureus CIP 76.25 at 2 mg/L after 1.7 to 35 sec by fluorescence microscopic analysis; format: ADME, organism-based; conditions: in vivo
In short: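 Uptake was tracked through the intrinsic fluorescence of the triphenylamine moiety, using fluorescence microscopy of bacteria during incubation to follow accumulation kinetics over seconds.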

HepG2 = test: Cytotoxicity against human HepG2 cells assessed as reduction in cell viability after 24 hrs by WST1 assay; format: cell-based; conditions: HepG2, 24 h
Staphylococcus aureus [9] = test: Drug uptake in Staphylococcus aureus CIP 76.25 at 2 mg/L after 1.7 to 35 sec by phase contrast microscopic analysis; format: ADME, organism-based; conditions: in vivo

CCCC[P+](CCCC)(CCCC)CCCCCCOCc1ccc(N(c2ccccc2)c2ccccc2)cc1
growth inhibition (GI) (Staphylococcus aureus [1]): Active
inhibition (Staphylococcus aureus [2]): Active

CCCC[P+](CCCC)(CCCC)CCCCCCOCc1ccc(N(c2ccccc2)c2ccccc2)cc1.[Br-]
MIC (Klebsiella pneumoniae): 8 µg/mL
MIC (Staphylococcus aureus [3]): 0.5 µg/mL
MIC (Enterococcus faecium): 1 µg/mL
MIC (Acinetobacter baumannii): 16 µg/mL
MIC (Pseudomonas aeruginosa): > 64 µg/mL
MIC (Klebsiella aerogenes): 32 µg/mL
MIC (Escherichia coli): 16 µg/mL
MIC (Staphylococcus aureus [4]): 0.5 µg/mL
MIC (Staphylococcus aureus [5]): 0.5 µg/mL
Activity (Staphylococcus aureus [6]): >3 log10CFU/ml
Activity (Staphylococcus aureus [7]): >4 log10CFU/ml
Drug uptake (Staphylococcus aureus [8]): Active
IC50 (HepG2): < 0.124 µg/mL
Drug uptake (Staphylococcus aureus [9]): Active

CCCCCC[P+](CCCC)(CCCC)CCCC.[Br-]
MIC (Klebsiella pneumoniae): > 64 µg/mL
MIC (Staphylococcus aureus [3]): > 64 µg/mL
MIC (Enterococcus faecium): > 64 µg/mL
MIC (Acinetobacter baumannii): > 64 µg/mL
MIC (Pseudomonas aeruginosa): > 64 µg/mL
MIC (Klebsiella aerogenes): > 64 µg/mL
MIC (Escherichia coli): > 64 µg/mL
MIC (Staphylococcus aureus [4]): > 64 µg/mL
MIC (Staphylococcus aureus [5]): > 64 µg/mL
IC50 (HepG2): < 0.124 µg/mL

CCCC[P+](CCCC)(CCCC)CCCCCCOCc1ccc(N(c2ccccc2)c2ccccc2)cc1.[I-]
MIC (Klebsiella pneumoniae): 16 µg/mL
MIC (Staphylococcus aureus [3]): 1 µg/mL
MIC (Enterococcus faecium): 2 µg/mL
MIC (Acinetobacter baumannii): 16 µg/mL
MIC (Pseudomonas aeruginosa): 32 µg/mL
MIC (Klebsiella aerogenes): 32 µg/mL
MIC (Escherichia coli): 16 µg/mL
MIC (Staphylococcus aureus [4]): 1 µg/mL
MIC (Staphylococcus aureus [5]): 1 µg/mL
IC50 (HepG2): < 0.124 µg/mL

CCCC[P+](CCCC)(CCCC)CCCCCCOCc1ccc(N(c2ccccc2)c2ccccc2)cc1.[Cl-]
MIC (Klebsiella pneumoniae): 16 µg/mL
MIC (Staphylococcus aureus [3]): 1 µg/mL
MIC (Enterococcus faecium): 1 µg/mL
MIC (Acinetobacter baumannii): 16 µg/mL
MIC (Pseudomonas aeruginosa): 32 µg/mL
MIC (Klebsiella aerogenes): 16 µg/mL
MIC (Escherichia coli): 16 µg/mL
MIC (Staphylococcus aureus [4]): 0.5 µg/mL
MIC (Staphylococcus aureus [5]): 0.5 µg/mL
IC50 (HepG2): < 0.124 µg/mL

CCCCCC[P+](CCCC)(CCCC)CCCC.[Cl-]
MIC (Klebsiella pneumoniae): > 64 µg/mL
MIC (Staphylococcus aureus [3]): > 64 µg/mL
MIC (Enterococcus faecium): > 64 µg/mL
MIC (Acinetobacter baumannii): > 64 µg/mL
MIC (Pseudomonas aeruginosa): > 64 µg/mL
MIC (Klebsiella aerogenes): > 64 µg/mL
MIC (Escherichia coli): > 64 µg/mL
MIC (Staphylococcus aureus [4]): > 64 µg/mL
MIC (Staphylococcus aureus [5]): > 64 µg/mL
IC50 (HepG2): 5.42 µg/mL

CCCCCC[P+](CCCC)(CCCC)CCCC.[I-]
MIC (Klebsiella pneumoniae): > 64 µg/mL
MIC (Staphylococcus aureus [3]): > 64 µg/mL
MIC (Enterococcus faecium): > 64 µg/mL
MIC (Acinetobacter baumannii): > 64 µg/mL
MIC (Pseudomonas aeruginosa): > 64 µg/mL
MIC (Klebsiella aerogenes): > 64 µg/mL
MIC (Escherichia coli): > 64 µg/mL
MIC (Staphylococcus aureus [4]): > 64 µg/mL
MIC (Staphylococcus aureus [5]): > 64 µg/mL
IC50 (HepG2): 0.189 µg/mL

c1ccc(N(c2ccccc2)c2ccccc2)cc1
MIC (Klebsiella pneumoniae): > 64 µg/mL
MIC (Staphylococcus aureus [3]): > 64 µg/mL
MIC (Enterococcus faecium): > 64 µg/mL
MIC (Acinetobacter baumannii): > 64 µg/mL
MIC (Pseudomonas aeruginosa): > 64 µg/mL
MIC (Klebsiella aerogenes): > 64 µg/mL
MIC (Escherichia coli): > 64 µg/mL
MIC (Staphylococcus aureus [4]): > 64 µg/mL
MIC (Staphylococcus aureus [5]): > 64 µg/mL
IC50 (HepG2): < 0.124 µg/mL

CCCC[P+](CCCC)(CCCC)CCCCCCOC.[Br-]
MIC (Klebsiella pneumoniae): > 64 µg/mL
MIC (Staphylococcus aureus [3]): > 64 µg/mL
MIC (Enterococcus faecium): > 64 µg/mL
MIC (Acinetobacter baumannii): > 64 µg/mL
MIC (Pseudomonas aeruginosa): > 64 µg/mL
MIC (Klebsiella aerogenes): > 64 µg/mL
MIC (Escherichia coli): > 64 µg/mL
MIC (Staphylococcus aureus [4]): > 64 µg/mL
MIC (Staphylococcus aureus [5]): > 64 µg/mL
IC50 (HepG2): 0.712 µg/mL
